Screening data (PubChem BioAssay)
In the library only some 1.9% were active in any assay of this set; here they are far more common.
MT stabilizer = microtubule stabilization, imaging screen. HeLa tubulin immunostaining HCS, 24 h; share of cells brighter than vehicle mean+2SD. AID 2205. % tubulin-high responders, % at 10 µM. actives 0.83% (n = 200,000);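 active = plate Z-score above 3 for both tubulin-high and condensed-nucleus cell shares, with cell loss under 80%, at 10 µM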;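 note: anti alpha tubulin signal scored within the nucleus-defined area of each cell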
Autophagy mod = modulators of autophagy | MEF GFP-LC3 puncta imaging; test concentration mostly 10 µM | calls only at 10 µM (by protocol) | actives 0.98% (n = 190,000) | AID 463193;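 active = percentage of spot-positive cells more than 3 SD above its plate mean, without a fluorescence outlier flag or 80% toxicity; inconclusive = no clear call, values can overlap the other calls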
b-catenin transl = modulators of beta-catenin nuclear translocation; AID 1665; nuclear translocation activity, % at 5 µM; HeLa beta-catenin nuclear translocation, immunofluorescence imaging; actives 0.3% (n = 190,000);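 active = nuclear translocation activity above 50% at 5 µM, with a well cell count of 50 or more; inconclusive = wells under 50 cells across six images, flagged as toxic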;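 note: per-cell ratio of nuclear to cytoplasmic median beta-catenin stain intensity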
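System: Human HeLa cells, endogenous beta-catenin | Compound dosing: 5 µM primary, 0.02–20 µM confirmation | Timing: 24 h compound exposure at 37°C, 5% CO2 | Measured by: Fluorescence imaging of beta-catenin antibody stain plus DAPI | Read-out basis: % activation of per-cell nuclear versus cytoplasmic median beta-catenin signal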
Insulin prom up = MIN6 insulin promoter up-regulation; MIN6 insulin promoter-GFP reporter, high-content imaging; active compounds read high; z-score at 5 µM; actives 0.3% (n = 190,000); AID 1625;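 active = z-score above 3 at 5 µM with at least 500 cells counted in the well; inconclusive = wells under 500 cells, flagged as cytotoxic or low count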
Each line names hits and unclear results; the compound was inactive in the other large screens.

CCOC(=O)c1sc(NC(=O)CSc2n[nH]c(-c3ccc(Cl)cc3Cl)n2)c(C#N)c1C	none
Oc1cccc(Nc2nc(O)c(/C=C3\C=Nc4ccccc43)s2)c1	none (no result: MT stabilizer, Autophagy mod)
CCn1ncc(CN2CCN(Cc3cccc(OC)c3)C(CCO)C2)c1C (stereo not drawn)	none
COc1ccc(C(=O)c2sc3nc(-c4ccccc4)ccc3c2N)cc1OC	none (no result: Insulin prom up)
COc1ccc(-n2c(-c3ccc(Br)cc3)c[n+]3c2CCc2ccccc2-3)cc1	none
C#CCSc1nnc(-c2cc3c(C(F)(F)F)nn(C)c3s2)n1C	none (no result: b-catenin transl, Insulin prom up)
CC(C)c1ccc2c(c1)C1(NN=C(c3ccccc3)S1)C(=O)N2 (stereo not drawn)	Autophagy mod active (no result: Insulin prom up)
Cc1c(C(=O)Nc2ccccc2[N+](=O)[O-])csc1-c1ccccc1	none
N#C/C(=C\c1cn(CCOc2ccccc2F)c2ccccc12)C(=O)NCc1cccs1	Autophagy mod active
COc1ccc(NC(=O)Cn2c(C)cc(=O)c3ccccc32)cc1	none
CC(C)(C)C(=O)NC(=S)NNC(=O)c1ccc(-c2ccccc2)cc1	none
CC(C)CN1CCN(C2CCN(C(C)C)CC2)C(CCO)C1 (stereo not drawn)	none
O=C(O)c1ccccc1N/N=C/c1c(Sc2nnnn2-c2ccccc2)nc2ccccn2c1=O	none (no result: MT stabilizer, Autophagy mod, Insulin prom up)
CN1/C(=C/C(=O)c2ccc(Cl)cc2)Sc2cc3c(cc21)OCO3	Autophagy mod active
COc1ccc(NC(=O)CN(c2cc(C)cc(C)c2)S(=O)(=O)c2c(C)noc2C)cc1	Autophagy mod active
COc1ccc2cc3cc(C(=O)NCCN4CCN(c5ccccc5F)CC4)oc3nc2c1	none
CC(=O)Nc1ccc(NC(=O)C2CCCN(c3ncccn3)C2)cc1 (stereo not drawn)	none
C=C(C)COc1ccc(-c2n[nH]c(C)c2-c2ccc(Br)cc2)c(O)c1	MT stabilizer 26, Autophagy mod active (no result: b-catenin transl, Insulin prom up)
COc1ccccc1Nc1cc(N2CCOCC2)c2nonc2c1[N+](=O)[O-]	MT stabilizer 16
O=C(Nc1ccccc1)c1sc(N2CCOCC2)nc1-c1ccccc1	none
O=C(NCc1ccc(Cl)cc1)C(=O)NCC1OCCN1C(=O)c1cccs1 (stereo not drawn)	none
COC(=O)N/N=C/c1cn(Cc2ccccc2Cl)c2ccccc12	none
Cc1ccccc1-n1nnnc1SCC(=O)NCC1CCCO1 (stereo not drawn)	Autophagy mod active
O=C(Cn1ncn2c(cc3ccccc32)c1=O)NCc1ccco1	Insulin prom up 3.8
Cc1cccc(C)c1NC(=O)C(c1ccc(Cl)cc1Cl)N1CCCCC1 (stereo not drawn)	none (no result: b-catenin transl, Insulin prom up)
COc1ccccc1-n1cnc2cc(NC(=O)c3ccco3)ccc21	MT stabilizer 52, b-catenin transl 62 (no result: Insulin prom up)
CC(NC(=O)/C(C#N)=C1\N=C(NC(=O)c2ccco2)c2ccccc21)c1ccccc1 (stereo not drawn)	Insulin prom up 3.7 (no result: MT stabilizer, Autophagy mod)
CC1(C)Cc2nc3sc4c(SCC(=O)O)ncnc4c3cc2CO1	none (no result: MT stabilizer, Autophagy mod)
O=C(CCS(=O)(=O)Cc1ccc(Cl)cc1)NCCCN1CCOCC1	none
CCCCC(=O)c1ccc(O)cc1	none
COc1ccc(C(C)=O)cc1COc1ccc(F)cc1	none
CCN(CC)c1ccc(-c2nn3c(-c4cccnc4)nnc3s2)cc1	MT stabilizer 38
CCCCCCCCCCn1c2c(c(=N)c3c1CCC3)CCC2	Insulin prom up inconclusive
COc1ccc(C(=O)c2cc([N+](=O)[O-])ccc2N2CCCC2)cc1	MT stabilizer 20
Cc1cc(C)cc(Nc2nc(-c3ccc(S(=O)(=O)N4CCCC4)cc3)cs2)c1	MT stabilizer 19
Fc1ccc(C2C3=C(Nc4ncnn42)c2ccccc2OC3c2ccncc2)cc1 (stereo not drawn)	none (no result: b-catenin transl)
CCN(CC)CCNC(=O)c1cc2c(-c3ccc(Cl)cc3)nn(C)c2s1	Autophagy mod active (no result: b-catenin transl)
O=C(Cn1cnc2sc(-c3ccccc3)cc2c1=O)NCCc1ccccc1	none (no result: b-catenin transl)
N/C(=N\OC(=O)C1CCCCC1)c1cccc([N+](=O)[O-])c1	Insulin prom up 3
COc1cccc(NC(=O)CSC2=C(C#N)C(c3ccco3)C3=C(CCCC3=O)N2)c1 (stereo not drawn)	Autophagy mod active
N#C/C(=C\c1ccc(Cl)cc1)c1nc2ncccc2[nH]1	MT stabilizer 42
Oc1nc(Nc2cccc(Cl)c2)sc1/C=C1\C=Nc2ccccc21	MT stabilizer 18
NC(N)=NC1=NC(=O)/C(=C/c2ccccc2-n2cccn2)S1	none
CCOc1ccc(OCCN2C(=O)NC(Cc3c[nH]c4ccccc34)C2=O)cc1 (stereo not drawn)	none (no result: b-catenin transl, Insulin prom up)
CCOC(=O)C1C(c2cccnc2)NC(=O)NC1(O)C(F)(F)F (stereo not drawn)	MT stabilizer 17
O=C(O)CCSc1nnc(COc2cccc3ccccc23)n1-c1cccc(Cl)c1	none
NS(=O)(=O)c1ccc(NC(=S)Nc2ccc(F)c(F)c2)cc1	none
Cc1ccc(S(=O)(=O)/N=C(/Nc2nc(C)cc(C)n2)N2CCOCC2)cc1	none (no result: Insulin prom up)
CCn1c(C(=O)Nc2ccsc2C(=O)OC)cc2sc(Cl)cc21	Autophagy mod active (no result: b-catenin transl)
CC(=O)Oc1ccc(-c2ccc(C(=O)Nc3cccc(S(=O)(=O)N4CCOCC4)c3)cc2)cc1	none
CCOC(=O)C1=C(C)NC(C)=C(C(=O)OCC)C1c1cc2ccc(C)cc2[nH]c1=O	MT stabilizer 45 (no result: b-catenin transl)
COc1ccc(C2Sc3nncn3N2Cc2ccc(C#N)cc2)cc1 (stereo not drawn)	Autophagy mod active
COc1ccc([N+](=O)[O-])cc1NC(=O)c1ccc(N2C(=O)CCC2=O)cc1	none (no result: MT stabilizer, Autophagy mod)
Cn1c(-c2c(N)n(-c3ccccc3)c3nc4ccccc4nc23)nc2ccccc21	Autophagy mod active
CCOC(=O)c1c(-c2ccc(OC)cc2)cn2ccccc12	none
CN(C)C(CNC(=O)CNC(=O)c1ccc(Br)cc1)c1ccccc1 (stereo not drawn)	none
CC1(C(=O)NCCN2CCOCC2)C=CCN1C(=O)c1ccccc1 (stereo not drawn)	Autophagy mod active
Cc1cccc(-n2c(N)c(-c3nc4ccccc4n3C)c3nc4ccccc4nc32)c1	Autophagy mod active
COc1ccc(-c2ccc3c(N)c(C(=O)c4ccc(OC)c(OC)c4)sc3n2)cc1	Autophagy mod active (no result: b-catenin transl, Insulin prom up)
O=C(CN1C(=O)/C(=C/c2c(F)cccc2Cl)Oc2ccccc21)NCc1ccco1	MT stabilizer 19
COc1ccc(NCC(=O)n2c(C)c(C)c3ccccc32)cc1	MT stabilizer 20
CNC(=O)COC(=O)COc1ccc2c(C)cc(=O)oc2c1	none
Cc1cccc(NN=C2c3ccccc3-c3ccccc32)c1	none
COc1ccc2c(=O)c3c(=O)n(-c4ccc(C)cc4)c(-c4ccccc4)nc3oc2c1	none (no result: MT stabilizer, Autophagy mod)
O=C1C(=O)c2ccc(-c3ccccc3)cc2-c2ccccc21	Autophagy mod active, Insulin prom up inconclusive
